Measurements reported in paper PMC6147567 (Molecules : A Journal of Synthetic Chemistry and Natural …, 2005).

Key:
[1] = target: xanthine oxidase (Xox) from buttermilk (Bos taurus, UniProt P80457); assay: Inhibition of xanthine oxidase, hypoxanthine oxidation test; assay type: biochemical; conditions: for inhibition of Xox (in words): Xox from buttermilk
In short: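 Buttermilk enzyme assayed by hypoxanthine oxidation at 48–150 μM substrate in 50 mM phosphate, pH 7.0, 25 °C. Product formation was followed at 300 nm in a thermostatted spectrophotometer. Inhibitor concentrations were set spectrophotometrically from absorption data and reached up to ~300 μM. IC50 was obtained at more than one hypoxanthine level, and 'no inhibition' means none detected up to 300 μM.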

[2] = target: T1, rabbit muscle guanine deaminase (GDA) (Oryctolagus cuniculus, UniProt G1T386); assay: Guanine deaminase assay with 8-azaguanine as substrate; assay type: biochemical; conditions: concentrations up to 150 μM, 50 mM phosphate pH 6.1, 25 °C
T1 sequence (G1T386 1-454): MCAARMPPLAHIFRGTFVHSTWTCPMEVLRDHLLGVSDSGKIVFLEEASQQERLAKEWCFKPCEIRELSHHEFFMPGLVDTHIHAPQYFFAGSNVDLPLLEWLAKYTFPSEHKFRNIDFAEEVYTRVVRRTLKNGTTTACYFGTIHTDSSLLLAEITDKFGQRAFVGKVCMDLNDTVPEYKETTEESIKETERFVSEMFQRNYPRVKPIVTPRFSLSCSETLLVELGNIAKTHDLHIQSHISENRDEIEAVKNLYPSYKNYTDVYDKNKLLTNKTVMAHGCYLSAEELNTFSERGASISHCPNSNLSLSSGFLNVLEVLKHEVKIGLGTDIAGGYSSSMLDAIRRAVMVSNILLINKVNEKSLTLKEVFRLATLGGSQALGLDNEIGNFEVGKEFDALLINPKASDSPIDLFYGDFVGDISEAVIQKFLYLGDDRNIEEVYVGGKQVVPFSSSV
In short: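 Commercial guanine deaminase, assayed at pH 6.1 with ~50 μM 8-azaguanine as substrate. Reaction followed at 265 nm in a thermostatted UV spectrophotometer; default temperature for the work was 25 °C. Test compound concentrations were determined spectrophotometrically from absorption data and ranged up to ~300 μM.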

[3] = system: xanthine oxidase (Xox); conditions: cited from earlier work

Sequence of xanthine oxidase (Xox) from buttermilk (P80457 whole entry): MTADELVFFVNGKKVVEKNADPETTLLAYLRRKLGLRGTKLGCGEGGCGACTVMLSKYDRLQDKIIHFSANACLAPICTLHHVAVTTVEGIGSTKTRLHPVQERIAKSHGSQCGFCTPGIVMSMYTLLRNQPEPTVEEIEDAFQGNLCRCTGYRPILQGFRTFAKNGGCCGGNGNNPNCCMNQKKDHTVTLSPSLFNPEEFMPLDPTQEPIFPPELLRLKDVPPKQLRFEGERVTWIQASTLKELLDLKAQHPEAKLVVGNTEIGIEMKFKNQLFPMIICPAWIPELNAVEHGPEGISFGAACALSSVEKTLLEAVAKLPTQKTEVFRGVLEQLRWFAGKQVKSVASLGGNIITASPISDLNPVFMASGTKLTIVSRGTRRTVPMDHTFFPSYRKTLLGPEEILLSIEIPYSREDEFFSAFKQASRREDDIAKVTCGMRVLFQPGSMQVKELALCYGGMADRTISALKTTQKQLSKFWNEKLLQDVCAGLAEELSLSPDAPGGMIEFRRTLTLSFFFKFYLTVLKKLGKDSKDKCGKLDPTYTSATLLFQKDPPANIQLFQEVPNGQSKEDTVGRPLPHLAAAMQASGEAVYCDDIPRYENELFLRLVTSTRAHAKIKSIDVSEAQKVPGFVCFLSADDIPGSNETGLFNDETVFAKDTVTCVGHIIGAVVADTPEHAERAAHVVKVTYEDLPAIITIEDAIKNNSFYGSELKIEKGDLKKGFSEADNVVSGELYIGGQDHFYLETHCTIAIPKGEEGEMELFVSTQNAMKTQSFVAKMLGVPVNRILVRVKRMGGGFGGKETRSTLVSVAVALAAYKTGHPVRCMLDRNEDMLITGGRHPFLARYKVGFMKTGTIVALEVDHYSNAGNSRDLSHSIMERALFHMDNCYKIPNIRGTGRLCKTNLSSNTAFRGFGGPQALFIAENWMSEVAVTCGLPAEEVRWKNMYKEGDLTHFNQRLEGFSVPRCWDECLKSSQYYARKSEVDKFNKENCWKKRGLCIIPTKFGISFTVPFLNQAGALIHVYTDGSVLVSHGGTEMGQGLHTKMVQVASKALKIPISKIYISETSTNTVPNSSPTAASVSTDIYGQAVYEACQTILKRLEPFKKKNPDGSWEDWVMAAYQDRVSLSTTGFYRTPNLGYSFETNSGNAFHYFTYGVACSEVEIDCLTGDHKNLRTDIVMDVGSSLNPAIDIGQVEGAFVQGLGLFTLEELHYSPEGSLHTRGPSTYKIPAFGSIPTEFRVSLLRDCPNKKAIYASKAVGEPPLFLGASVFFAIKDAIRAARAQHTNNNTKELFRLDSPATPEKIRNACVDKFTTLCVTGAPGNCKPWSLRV

Structure (SMILES)	IC50 [1] [µM]	inhibition of Xox (in words) [1]	other results
CSc1nnc2[nH]nc(C)c2n1 [Compound 1, 3-Methyl-5-methylsulfanyl-1H-pyrazolo[4,3-e][1,2,4]triazine]	~300	moderate inhibitory activity	inhibition of Xox (in words) ([1]; listed as S-methyl derivative): detectable inhibition
Cc1n[nH]c2nnc(N)nc12 [Compound 4, 5-Amino-3-methyl-1H-pyrazolo[4,3-e][1,2,4]triazine]	> 300	–	activity as a substrate of GDA [2]: did not show any activity; activity as an inhibitor of GDA [2]: did not show any activity
Cc1n[nH]c2nncnc12 [Compound 7, 3-Methyl-1H-pyrazolo[4,3-e][1,2,4]triazine]	–	Only weak inhibition	inhibition of Xox (in words) ([1]; listed as 3-methyl-7-azapyrazolo[4,3-d]pyrimidine): detectable inhibition
Cc1nn(C)c2nncnc12 [Compound 8, 1,3-dimethyl-1H-pyrazolo[4,3-e][1,2,4]triazine]	> 300	–	–
Oc1ncnc2[nH]ncc12 [allopurinol]	–	–	inhibition of xanthine oxidase (in words) [3]: strong inhibitors
